Results published in ChEMBL document CHEMBL5357044, “Discovery of a dual-acting inhibitor of interleukin-1β and STATs for the treatment of inflammatory bowel disease” (RSC Med Chem, 2024).
Calls of active or inactive are those of the source. The rule behind the calls is not given here.

How the values were obtained:
[1] = biological target: NACHT, LRR and PYD domains-containing protein 3 (Mus musculus, UniProt Q8R4B8); assay: Inhibition of NLRP3 inflammasome activation in mouse J774.A1 cells assessed as reduction in LPS-stimulated IL-1beta level pretreated for 1 hr followed by nigericin treatment for 1 hr by ELISA; type: cell-based
Sequence of NACHT, LRR and PYD domains-containing protein 3 (Q8R4B8 whole entry, the tested form may be a part): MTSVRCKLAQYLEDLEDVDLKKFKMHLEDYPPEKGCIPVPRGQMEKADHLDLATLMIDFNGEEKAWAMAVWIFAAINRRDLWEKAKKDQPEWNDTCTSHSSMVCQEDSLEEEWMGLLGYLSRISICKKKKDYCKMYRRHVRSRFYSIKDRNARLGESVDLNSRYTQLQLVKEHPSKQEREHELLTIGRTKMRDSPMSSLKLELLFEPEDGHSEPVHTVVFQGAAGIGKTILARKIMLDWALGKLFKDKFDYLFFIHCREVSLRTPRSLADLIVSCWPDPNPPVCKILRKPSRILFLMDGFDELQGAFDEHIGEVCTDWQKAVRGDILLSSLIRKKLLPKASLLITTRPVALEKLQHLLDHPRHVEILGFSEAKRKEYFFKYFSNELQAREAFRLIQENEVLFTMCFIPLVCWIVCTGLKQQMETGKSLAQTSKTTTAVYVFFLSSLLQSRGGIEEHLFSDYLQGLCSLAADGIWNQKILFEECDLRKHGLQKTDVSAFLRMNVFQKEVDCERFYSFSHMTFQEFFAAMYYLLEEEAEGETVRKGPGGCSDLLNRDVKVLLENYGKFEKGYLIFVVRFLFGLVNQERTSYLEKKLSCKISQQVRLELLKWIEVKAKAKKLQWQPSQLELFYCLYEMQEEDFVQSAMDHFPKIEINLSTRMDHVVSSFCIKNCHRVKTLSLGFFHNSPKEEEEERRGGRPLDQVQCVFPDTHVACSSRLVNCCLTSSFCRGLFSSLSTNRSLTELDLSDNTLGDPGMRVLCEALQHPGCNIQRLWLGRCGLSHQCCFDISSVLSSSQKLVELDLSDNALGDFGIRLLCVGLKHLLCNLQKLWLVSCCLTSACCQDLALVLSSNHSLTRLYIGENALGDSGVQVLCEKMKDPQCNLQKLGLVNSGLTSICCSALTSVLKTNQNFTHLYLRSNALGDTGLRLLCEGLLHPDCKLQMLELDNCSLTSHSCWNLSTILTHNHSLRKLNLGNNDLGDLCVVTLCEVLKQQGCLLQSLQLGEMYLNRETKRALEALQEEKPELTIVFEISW
Outline: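 J774A.1 cells (DMEM, 10% FBS) primed with LPS 1 μg mL−1 for 5 h, compound 1 h, then nigericin 10 μM for 1 h. Supernatant IL-1β by ELISA; IC50 from three separate determinations.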

[2] = biological target: NACHT, LRR and PYD domains-containing protein 3 (Mus musculus) (UniProt Q8R4B8); assay: Inhibition of NLRP3 inflammasome activation in mouse J774.A1 cells assessed as NLRP3 ubiquitination at 100 nM pretreated for 1 hr followed by nigericin treatment for 1 hr; conditions: time 2.0 hrs
Sequence of NACHT, LRR and PYD domains-containing protein 3 (Mus musculus) (Q8R4B8 whole entry, the tested form may be a part): as above

[3] = biological target: NACHT, LRR and PYD domains-containing protein 3 (Mus musculus) (UniProt Q8R4B8); assay: Inhibition of NLRP3 inflammasome activation in mouse BMDM cells assessed as reduction in LPS-stimulated IL-1beta level at 50 to 200 nM pretreated for 1 hr followed by imiquimod treatment for 2 hrs by ELISA; type: cell-based; conditions: dose 50-200 nM, time 3.0 hrs
Outline: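 Bone-marrow macrophages in RPMI 1640/10% FBS/M-CSF. LPS priming at 0.5 μg mL−1 for 3 h, compound 1 h. NLRP3 then triggered by nigericin 10 μM for 0.5 h or imiquimod 900 μM for 2 h. Supernatant IL-1β by ELISA.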

[4] = biological target: T1, Interferon-inducible protein AIM2 (Mus musculus) (UniProt Q91VJ1); assay: Inhibition of AIM2 inflammasome activation in mouse BMDM cells assessed as reduction in LPS-stimulated IL-1beta level at 50 to 200 nM pretreated for 1 hr followed by poly(dA/dT) treatment for 4 hrs by ELISA; type: cell-based; conditions: dose 50-200 nM, time 5.0 hrs
T1 sequence (whole entry): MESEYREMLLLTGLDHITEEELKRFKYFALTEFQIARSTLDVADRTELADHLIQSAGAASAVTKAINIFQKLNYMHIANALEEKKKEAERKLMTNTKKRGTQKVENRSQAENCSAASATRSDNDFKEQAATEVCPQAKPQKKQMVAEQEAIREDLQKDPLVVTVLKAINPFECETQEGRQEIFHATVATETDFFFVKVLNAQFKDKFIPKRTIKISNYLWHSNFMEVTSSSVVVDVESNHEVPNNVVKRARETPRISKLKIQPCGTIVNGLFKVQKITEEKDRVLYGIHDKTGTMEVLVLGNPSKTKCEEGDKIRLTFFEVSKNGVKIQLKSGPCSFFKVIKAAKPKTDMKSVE
Outline: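 BMDMs (RPMI 1640, 10% FBS, Glutamax, 20 ng mL−1 M-CSF) primed with 0.5 μg mL−1 LPS for 3 h, then compound for 1 h. Stimulated 4 h with FLA-ST Ultrapure 2.5 μg mL−1 (NLRC4) or poly(dA/dT) 0.25 μg mL−1 (AIM2). IL-1β measured by ELISA.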

[5] = biological target: NACHT, LRR and PYD domains-containing protein 3 (Mus musculus) (UniProt Q8R4B8); assay: Inhibition of NLRP3 inflammasome activation in mouse J774.A1 cells assessed as reduction in caspase-1 p20 subunits release at 50 to 200 nM pretreated for 1 hr followed by nigericin treatment for 1 hr by Western blot analysis; type: cell-based; conditions: dose 50-200 nM, time 2.0 hrs
Outline: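 J774A.1 cells, LPS 1 μg mL−1 for 5 h, compound exposure, nigericin 10 μM 1 h. RIPA lysis with protease inhibitor and BCA quantitation, then SDS-PAGE/PVDF. Blocked 5% milk, primary antibodies overnight at 4 °C, HRP secondaries, ECL detection.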

Colon = assay: Anti-colitis activity against DSS-induced ulcerative colitis mouse model assessed as increase in goblet cells in colon tissue at 0.2 to 0.6 mg/kg, ip treated every 72 hrs for 9 days by H and E staining based analysis; type: functional, organism-based; conditions: dose 0.2-0.6 mg/kg, time 9.0 day
Outline: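 Colons were taken on day 9 from 2.5% DSS-fed mice (DSS days 1–7). Dosing was i.p. 0.2 or 0.6 mg kg−1 in 50% PEG300 on days 2, 5, 8. H&E-stained sections imaged at ×20 and scored for inflammatory infiltration, goblet cell depletion and crypt loss.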

J774.A1 [6] = assay: Inhibition of STAT5 expression in LPS-treated mouse J774.A1 cells assessed as reduction in STAT5 phosphorylation at 50 to 200 nM treated for 1 hr by Western blot analysis; type: cell-based; conditions: dose 50-200 nM
Outline: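 J774A.1 cells pretreated with LPS and compound, lysed in RIPA. pSTAT1, STAT1, pSTAT3, STAT3, pSTAT5 and STAT5 detected by SDS-PAGE western blot with ECL.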

Mus musculus = assay: Anti-colitis activity against DSS-induced ulcerative colitis mouse model assessed as increase in body weight at 0.2 to 0.6 mg/kg, ip treated every 72 hrs for 9 days; type: functional, organism-based; conditions: dose 0.2-0.6 mg/kg, time 9.0 day
Outline: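 Mice given 2.5% DSS water days 1–7, then water to day 9. Dosing: i.p. 0.2 or 0.6 mg kg−1 in 50% PEG300 on days 2, 5, 8. Body weight and fecal occult blood scored daily. Colon length measured after sacrifice on day 9. Mean ± s.e.m.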

J774.A1 [7] = assay: Inhibition of intracellular ROS generation in mouse J774.A1 cells at 0.125 to 0.5 uM pretreated for 1 hr followed by nigericin treatment for 1 hr by DCFH-DA staining based fluorescence microscopy; type: functional, cell-based; conditions: dose 0.125-0.5 µM, time 2.0 hrs
Outline: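 J774A.1 cells processed through NLRP3 activation protocol (LPS 1 μg mL−1 5 h, compound, nigericin 10 μM 1 h). Loaded with DCFH-DA 20 μM at 37 °C for 30 min and washed twice with D-PBS. Fluorescence read at Ex/Em 492/520.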

[8] = biological target: Nlrp3/Pycard (Mus musculus) (UniProt Q8R4B8+Q9EPB4); assay: Inhibition of NLRP3-ASC interaction in LPS-treated mouse J774.A1 cells at 50 to 200 nM pretreated for 1 hr followed by nigericin treatment for 1 hr by Co-IP assay; type: cell-based; conditions: dose 50-200 nM, time 2.0 hrs
Sequence of Nlrp3/Pycard (Mus musculus) (Q8R4B8 whole entry, looked up): as the sequence (Q8R4B8 whole entry, the tested form may be a part) above
Sequence of Nlrp3/Pycard (Mus musculus) (Q9EPB4 whole entry, looked up): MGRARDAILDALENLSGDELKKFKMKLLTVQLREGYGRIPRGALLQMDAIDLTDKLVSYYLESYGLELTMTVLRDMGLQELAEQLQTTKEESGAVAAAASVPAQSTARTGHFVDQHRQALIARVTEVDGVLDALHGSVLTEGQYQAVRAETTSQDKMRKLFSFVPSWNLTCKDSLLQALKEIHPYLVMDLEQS
Outline: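 Primed/treated J774A.1 cells (LPS 1 μg mL−1 5 h, compound, nigericin 10 μM 1 h) lysed on ice 30 min. Precleared with Protein A/G agarose overnight at 4 °C, then primary antibody (IgG control) overnight at 4 °C. Protein A/G added 6 h, beads washed five times with D-PBS, boiled in SDS buffer and western blotted.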

Intestine = assay: Anti-colitis activity against DSS-induced ulcerative colitis mouse model assessed as decrease in caspase-1 level in intestinal tissue at 0.2 to 0.6 mg/kg, ip treated every 72 hrs for 9 days by Western blot analysis; type: functional, organism-based; conditions: dose 0.2-0.6 mg/kg, time 9.0 day
Outline: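 DSS model (2.5% in drinking water days 1–7, water days 8–9). Dosing was i.p. at 0.2 and 0.6 mg kg−1 in 50% PEG300 on days 2, 5, 8. Intestinal tissue taken at sacrifice on day 9. Lysed in RIPA with protease inhibitor and BCA-quantified, then run on SDS-PAGE/PVDF and probed for STAT1, STAT3, STAT5 and caspase-1. ECL detection.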

Cc1cc(/C=C/C(=O)c2ccc(C(=O)N[C@@H](Cc3ccccc3)C(=O)N[C@@H](CC(C)C)B(O)O)cc2)cc(C)c1O
IC50 [1]: 130 nM
inhibition [2]: Active
inhibition [3]: Active
inhibition [4]: Active
inhibition [5]: Active
Activity (Colon): Active
inhibition (J774.A1 [6]): Active
Activity (Mus musculus): Active
inhibition (J774.A1 [7]): inactive
inhibition [8]: Active
Activity (Intestine): Active
